ChEMBL document CHEMBL3600326, “Discovery of potent α1L-adrenoceptor agonists: Design and synthesis of bicyclic derivatives” (Bioorg Med Chem Lett, 2015)

Species: Rattus norvegicus
Test: Agonist activity at alpha1L-adrenoceptor in Wistar rat isolated bladder neck assessed as induction of muscle contraction
Details: not given
Procedure, shortened: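 Male Wistar rats anaesthetised with sodium pentobarbital (50 mg/kg) and killed. Bladder neck was isolated and cleaned in modified Krebs-Henseleit solution gassed with 95% O2/5% CO2. Strips were mounted in organ baths of the same solution at 37°C. Contraction was recorded across increasing doses, with noradrenaline as reference agonist.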

Q: Which Activity does the source give for `CC(C)c1cc(Cl)cc2c1NCCC2C1=NCCN1` (stereo not given) here?
A: Dose-dependent effect

System: CHO
Test: (§1) Agonist activity at human alpha1L-adrenoceptor expressed in CHO cells co-expressing CRELD1alpha assessed as induction of calcium mobilization after 60 mins by fluorometric imaging plate reader assay
Assay type: cell-based
Details: not given
Procedure, shortened: (§2)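 CHO cells (α1L-dominant) expressing human α1A-AR plus human CRELD1α were plated and grown overnight at 37°C under CO2. Cells were loaded with Calcium 5 indicator dye for 60 min at 37°C, then calcium influx was read by FLIPR. Activity is expressed as EC50 relative to the noradrenaline EC50.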

Q: For `Cc1ccc(Cl)cc1CC1=NCCN1`, which Activity is on record?
A: 0%

Q: Which Activity does the source give for `Cc1c(CC2=NCCN2)cccc1C(C)C` here?
A: 36%

System: not listed separately
Test: as §1
Assay type: cell-based
Details: 1 h
Procedure, shortened: as §2

Q: Which EC50 does the source give for `NC[C@H](O)c1ccc(O)c(O)c1` here?
A: 1020 nM

System: CHO
Test: Agonist activity at human alpha1L-adrenoceptor expressed in CHO cells co-expressing CRELD1alpha assessed as induction of calcium mobilization after 60 mins by fluorometric imaging plate reader assay relative to control noradrenaline
Assay type: cell-based
Details: not given
Procedure, shortened: as §2

Q: For `CC(C)c1cc(Cl)cc2c1OCCC2C1=NCCN1` (stereo not given), which Ratio is on record?
A: 0.014

Q: With `CC(C)c1cc(Cl)cc2c1CCCC2C1=NCCN1` (stereo not given) as the compound, how does the Ratio read?
A: 0.024

Q: For `CC(C)c1cc(Cl)cc2c1NCCC2C1=NCCN1` (stereo not given), which Ratio is on record?
A: 0.0028

Q: With `CC1(C)CCCc2c(CC3=NCCN3)cc(Cl)cc21` as the compound, how does the Ratio read?
A: 0.028

Q: Which Ratio does the source give for `Cc1c(CC2=NCCN2)cc(Cl)cc1C(C)C` here?
A: 0.043

Q: For `Clc1cc(CC2=NCCN2)c2c(c1)C1(CCO2)CC1`, which Ratio is on record?
A: 0.088

Q: For `CC1(C)CCc2c(CC3=NCCN3)cc(Cl)cc21`, which Ratio is on record?
A: 0.12

Q: Which Ratio does the source give for `CC(C)c1cc(Cl)cc2c1CCC2C1=NCCN1` (stereo not given) here?
A: 0.08

Q: Which Ratio does the source give for `CC(C)c1cc(Cl)cc(CC2=NCCN2)c1` here?
A: 0.52

Q: For `Clc1cc(CC2=NCCN2)c2c(c1)C1(CCC2)CC1`, which Ratio is on record?
A: 0.025

Q: Which Ratio does the source give for `CC1CCCc2c(CC3=NCCN3)cc(Cl)cc21` (stereo not given) here?
A: 0.063
